From ChEMBL document CHEMBL1255475, “Mutant prevention concentrations of four carbapenems against gram-negative rods” (2010)

Key:
Type in all cases: functional
Escherichia coli [1] = assay: Antibacterial activity against beta-lactamase-negative Escherichia coli E409 assessed as mutant prevention concentration after overnight incubation
Klebsiella pneumoniae [2] = assay: Antibacterial activity against beta-lactamase-positive ESBL-positive Klebsiella pneumoniae E457 assessed as mutant prevention concentration after overnight incubation
Outline: (§1)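 Overnight growth on blood trypticase soy agar (35°C, air) was resuspended in 0.9% saline and counted on drug-free Mueller-Hinton agar. […] Colonies were retested by agar dilution to confirm mutants. MPC was the lowest concentration preventing resistant-mutant growth.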

Klebsiella pneumoniae [3] = assay: Antibacterial activity against beta-lactamase-negative Klebsiella pneumoniae E418 assessed as mutant prevention concentration after overnight incubation; outline: as §1
Escherichia coli [4] = assay: Antibacterial activity against beta-lactamase-negative Escherichia coli E347 assessed as mutant prevention concentration after overnight incubation
Escherichia coli [5] = assay: Antibacterial activity against beta-lactamase-negative Escherichia coli E408 assessed as mutant prevention concentration after overnight incubation
Klebsiella pneumoniae [6] = assay: Antibacterial activity against beta-lactamase-negative Klebsiella pneumoniae E359 incubated up to 7 days by agar dilution method; conditions: E359, 168 h
Escherichia coli [7] = assay: Antibacterial activity against beta-lactamase-positive ESBL-positive Escherichia coli E458 assessed as mutant prevention concentration after overnight incubation; outline: as §1
Klebsiella pneumoniae [8] = assay: Antibacterial activity against beta-lactamase-positive ESBL-negative Klebsiella pneumoniae E474 incubated up to 7 days by agar dilution method; conditions: E474, 168 h
Klebsiella pneumoniae [9] = assay: Antibacterial activity against beta-lactamase-positive ESBL-negative Klebsiella pneumoniae E473 incubated up to 7 days by agar dilution method; conditions: E473, 168 h
Klebsiella pneumoniae [10] = assay: Antibacterial activity against beta-lactamase-positive ESBL-positive Klebsiella pneumoniae E453 incubated up to 7 days by agar dilution method; conditions: E453, 168 h
Outline: (§2)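 MIC by CLSI agar dilution, with quality-control strains in each run. Beta-lactamase status was set by 30 μg cefazolin Kirby-Bauer disk diffusion. ESBL status was set by cefotaxime and ceftazidime disks (30 μg) with and without clavulanic acid (10 μg).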

Klebsiella pneumoniae [11] = assay: Antibacterial activity against beta-lactamase-positive ESBL-negative Klebsiella pneumoniae E474 assessed as mutant prevention concentration after overnight incubation; outline: as §1
Klebsiella pneumoniae [12] = assay: Antibacterial activity against beta-lactamase-negative Klebsiella pneumoniae E417 assessed as mutant prevention concentration after overnight incubation
Escherichia coli [13] = assay: Antibacterial activity against beta-lactamase-positive ESBL-negative Escherichia coli E412 assessed as mutant prevention concentration after overnight incubation; outline: as §1
Escherichia coli [14] = assay: Antibacterial activity against beta-lactamase-positive ESBL-positive Escherichia coli E451 incubated up to 7 days by agar dilution method; conditions: E451, 168 h; outline: as §2
Escherichia coli [15] = assay: Antibacterial activity against beta-lactamase-negative Escherichia coli E347 incubated up to 7 days by agar dilution method; conditions: E347, 168 h
Escherichia coli [16] = assay: Antibacterial activity against beta-lactamase-negative Escherichia coli E345 incubated up to 7 days by agar dilution method; conditions: E345, 168 h
Klebsiella pneumoniae [17] = assay: Antibacterial activity against beta-lactamase-negative Klebsiella pneumoniae E420 assessed as mutant prevention concentration after overnight incubation; outline: as §1
Escherichia coli [18] = assay: Antibacterial activity against beta-lactamase-positive ESBL-positive Escherichia coli E459 incubated up to 7 days by agar dilution method; conditions: E459, 168 h; outline: as §2
Klebsiella pneumoniae [19] = assay: Antibacterial activity against beta-lactamase-positive ESBL-negative Klebsiella pneumoniae E507 assessed as mutant prevention concentration after overnight incubation; outline: as §1
Klebsiella pneumoniae [20] = assay: Antibacterial activity against beta-lactamase-positive ESBL-negative Klebsiella pneumoniae E472 incubated up to 7 days by agar dilution method; conditions: E472, 168 h
Escherichia coli [21] = assay: Antibacterial activity against beta-lactamase-negative Escherichia coli E424 assessed as mutant prevention concentration after overnight incubation
Klebsiella pneumoniae [22] = assay: Antibacterial activity against beta-lactamase-negative Klebsiella pneumoniae E420 incubated up to 7 days by agar dilution method; conditions: E420, 168 h; outline: as §2
Escherichia coli [23] = assay: Antibacterial activity against beta-lactamase-positive ESBL-positive Escherichia coli E458 incubated up to 7 days by agar dilution method; conditions: E458, 168 h; outline: as §2
Escherichia coli [24] = assay: Antibacterial activity against beta-lactamase-positive ESBL-negative Escherichia coli E430 incubated up to 7 days by agar dilution method; conditions: E430, 168 h; outline: as §2
Klebsiella pneumoniae [25] = assay: Antibacterial activity against beta-lactamase-positive ESBL-negative Klebsiella pneumoniae E480 incubated up to 7 days by agar dilution method; conditions: E480, 168 h
Escherichia coli [26] = assay: Antibacterial activity against beta-lactamase-negative Escherichia coli E350 assessed as mutant prevention concentration after overnight incubation
Escherichia coli [27] = assay: Antibacterial activity against beta-lactamase-positive ESBL-negative Escherichia coli E483 […] by agar dilution method
Klebsiella pneumoniae [28] = assay: Antibacterial activity against beta-lactamase-positive ESBL-positive Klebsiella pneumoniae E478 assessed as mutant prevention concentration after overnight incubation; outline: as §1
Klebsiella pneumoniae [29] = assay: Antibacterial activity against beta-lactamase-positive ESBL-positive Klebsiella pneumoniae E475 assessed as mutant prevention concentration after overnight incubation; outline: as §1
Escherichia coli [30] = assay: Antibacterial activity against beta-lactamase-positive ESBL-positive Escherichia coli E452 incubated up to 7 days by agar dilution method; conditions: E452, 168 h; outline: as §2
Escherichia coli [31] = assay: Antibacterial activity against beta-lactamase-positive ESBL-negative Escherichia coli E430 assessed as mutant prevention concentration after overnight incubation; outline: as §1
Acinetobacter baumannii [32] = assay: Antibacterial activity against Acinetobacter baumannii A884 assessed as mutant prevention concentration after overnight incubation
Acinetobacter baumannii [33] = assay: Antibacterial activity against Acinetobacter baumannii A849 assessed as mutant prevention concentration after overnight incubation
Acinetobacter baumannii [34] = assay: Antibacterial activity against Acinetobacter baumannii A848 assessed as mutant prevention concentration after overnight incubation
Acinetobacter baumannii [35] = assay: Antibacterial activity against Acinetobacter baumannii A891 assessed as mutant prevention concentration after overnight incubation
Pseudomonas aeruginosa [36] = assay: Antibacterial activity against Pseudomonas aeruginosa P320 assessed as mutant prevention concentration after overnight incubation
Acinetobacter baumannii [37] = assay: Antibacterial activity against Acinetobacter baumannii A911 assessed as mutant prevention concentration after overnight incubation
Acinetobacter baumannii [38] = assay: Antibacterial activity against Acinetobacter baumannii A908 assessed as mutant prevention concentration after overnight incubation
Acinetobacter baumannii [39] = assay: Antibacterial activity against Acinetobacter baumannii A890 assessed as mutant prevention concentration after overnight incubation
Pseudomonas aeruginosa [40] = assay: Antibacterial activity against Pseudomonas aeruginosa P332 assessed as mutant prevention concentration after overnight incubation
Pseudomonas aeruginosa [41] = assay: Antibacterial activity against Pseudomonas aeruginosa P353 assessed as mutant prevention concentration after overnight incubation
Pseudomonas aeruginosa [42] = assay: Antibacterial activity against Pseudomonas aeruginosa P352 assessed as mutant prevention concentration after overnight incubation
Pseudomonas aeruginosa [43] = assay: Antibacterial activity against Pseudomonas aeruginosa P322 assessed as mutant prevention concentration after overnight incubation
Acinetobacter baumannii [44] = assay: Antibacterial activity against Acinetobacter baumannii A885 assessed as mutant prevention concentration after overnight incubation
Acinetobacter baumannii [45] = assay: Antibacterial activity against Acinetobacter baumannii A894 assessed as mutant prevention concentration after overnight incubation
Pseudomonas aeruginosa [46] = assay: Antibacterial activity against Pseudomonas aeruginosa P356 assessed as mutant prevention concentration after overnight incubation
Pseudomonas aeruginosa [47] = assay: Antibacterial activity against Pseudomonas aeruginosa P349 assessed as mutant prevention concentration after overnight incubation

C[C@@H](O)[C@H]1C(=O)N2C(C(=O)O)=C(S[C@@H]3CN[C@H](C(=O)Nc4cccc(C(=O)O)c4)C3)[C@H](C)[C@H]12
8 µg/mL: MIC (Klebsiella pneumoniae [9]) | MIC (Klebsiella pneumoniae [20]) | MIC (Klebsiella pneumoniae [25])
0.016 µg/mL: MIC (Klebsiella pneumoniae [6]) | MPC (Klebsiella pneumoniae [12])
0.125 µg/mL: MPC (Escherichia coli [1]) | MPC (Klebsiella pneumoniae [2]) | MPC (Klebsiella pneumoniae [3])
0.5 µg/mL: MPC (Escherichia coli [7]) | MIC (Klebsiella pneumoniae [10])
1 µg/mL: MPC (Escherichia coli [13])
0.06 µg/mL: MPC (Escherichia coli [5]) | MIC (Escherichia coli [14]) | MPC (Escherichia coli [21]) | MIC (Escherichia coli [24])
0.008 µg/mL: MIC (Escherichia coli [15]) | MIC (Escherichia coli [16]) | MIC (Klebsiella pneumoniae [22])
>0.5 µg/mL: MPC (Escherichia coli [31])
4 µg/mL: MIC (Klebsiella pneumoniae [8]) | MIC (Escherichia coli [27])
64 µg/mL: MPC (Klebsiella pneumoniae [19])
16 µg/mL: MPC (Klebsiella pneumoniae [28]) | MPC (Klebsiella pneumoniae [29])
0.03 µg/mL: MPC (Escherichia coli [4]) | MPC (Klebsiella pneumoniae [17]) | MIC (Escherichia coli [18]) | MIC (Escherichia coli [23]) | MPC (Escherichia coli [26]) | MIC (Escherichia coli [30])
32 µg/mL: MPC (Klebsiella pneumoniae [11])

C[C@@H](O)[C@H]1C(=O)N2C(C(=O)O)=C(S[C@@H]3CN[C@H](CNS(N)(=O)=O)C3)[C@H](C)[C@H]12 [DORIPENEM]
32 µg/mL: MPC (Klebsiella pneumoniae [11])
0.06 µg/mL: MPC (Escherichia coli [4]) | MPC (Escherichia coli [5]) | MIC (Klebsiella pneumoniae [6]) | MPC (Escherichia coli [7]) | MIC (Klebsiella pneumoniae [10]) | MPC (Klebsiella pneumoniae [17]) | MPC (Escherichia coli [21]) | MIC (Klebsiella pneumoniae [22])
0.25 µg/mL: MPC (Klebsiella pneumoniae [3]) | MIC (Escherichia coli [27])
>4 µg/mL: MPC (Pseudomonas aeruginosa [40]) | MPC (Pseudomonas aeruginosa [46])
8 µg/mL: MPC (Acinetobacter baumannii [37]) | MPC (Acinetobacter baumannii [44]) | MPC (Pseudomonas aeruginosa [47])
2 µg/mL: MIC (Klebsiella pneumoniae [8]) | MIC (Klebsiella pneumoniae [9]) | MPC (Acinetobacter baumannii [35]) | MIC (Klebsiella pneumoniae [20]) | MPC (Pseudomonas aeruginosa [41]) | MIC (Klebsiella pneumoniae [25]) | MPC (Pseudomonas aeruginosa [42]) | MPC (Acinetobacter baumannii [45])
4 µg/mL: MPC (Acinetobacter baumannii [32]) | MPC (Pseudomonas aeruginosa [43])
1 µg/mL: MPC (Acinetobacter baumannii [38]) | MPC (Acinetobacter baumannii [39])
>2 µg/mL: MPC (Pseudomonas aeruginosa [36])
0.125 µg/mL: MPC (Escherichia coli [1]) | MPC (Klebsiella pneumoniae [2]) | MPC (Klebsiella pneumoniae [12]) | MPC (Escherichia coli [13]) | MPC (Escherichia coli [26]) | MPC (Escherichia coli [31])
0.03 µg/mL: MIC (Escherichia coli [14]) | MIC (Escherichia coli [15]) | MIC (Escherichia coli [16]) | MIC (Escherichia coli [18]) | MIC (Escherichia coli [23]) | MIC (Escherichia coli [24]) | MIC (Escherichia coli [30])
>64 µg/mL: MPC (Klebsiella pneumoniae [19]) | MPC (Klebsiella pneumoniae [28])
16 µg/mL: MPC (Acinetobacter baumannii [33]) | MPC (Acinetobacter baumannii [34]) | MPC (Klebsiella pneumoniae [29])

C[C@@H](O)[C@H]1C(=O)N2C(C(=O)O)=C(SCCNC=N)C[C@H]12 [IMIPENEM ANHYDROUS]
16 µg/mL: MPC (Klebsiella pneumoniae [11]) | MPC (Pseudomonas aeruginosa [40]) | MPC (Klebsiella pneumoniae [28]) | MPC (Klebsiella pneumoniae [29])
1 µg/mL: MPC (Escherichia coli [1]) | MPC (Escherichia coli [5]) | MPC (Acinetobacter baumannii [35]) | MPC (Acinetobacter baumannii [38]) | MPC (Acinetobacter baumannii [39]) | MPC (Escherichia coli [13]) | MPC (Acinetobacter baumannii [45])
2 µg/mL: MPC (Escherichia coli [26]) | MPC (Escherichia coli [31])
0.5 µg/mL: MPC (Klebsiella pneumoniae [2]) | MPC (Escherichia coli [4]) | MPC (Escherichia coli [7]) | MPC (Klebsiella pneumoniae [12]) | MPC (Escherichia coli [21])
>32 µg/mL: MPC (Pseudomonas aeruginosa [46])
64 µg/mL: MPC (Acinetobacter baumannii [33]) | MPC (Klebsiella pneumoniae [19]) | MPC (Pseudomonas aeruginosa [41])
0.25 µg/mL: MPC (Klebsiella pneumoniae [17])
4 µg/mL: MPC (Klebsiella pneumoniae [3]) | MPC (Acinetobacter baumannii [32])
32 µg/mL: MPC (Pseudomonas aeruginosa [36]) | MPC (Pseudomonas aeruginosa [42]) | MPC (Pseudomonas aeruginosa [43]) | MPC (Pseudomonas aeruginosa [47])
8 µg/mL: MPC (Acinetobacter baumannii [34]) | MPC (Acinetobacter baumannii [37]) | MPC (Acinetobacter baumannii [44])
